This is an account of results in ChEMBL document CHEMBL3045046, “Synthesis, herbicidal activities, and 3D-QSAR of 2-cyanoacrylates containing aromatic methylamine moieties” (J Agric Food Chem, 2008).

What all share (format): functional
Assay [1] relates to Medicago sativa. Description: Herbicidal activity against Medicago sativa (alfalfa) assessed as inhibition of herb growth at 1.5 kg/ha during preemergence treatment protocol. The conditions noted are these: pre-emergence, read-out: GI.
Assay [2] relates to Brassica napus. Briefly: Herbicidal activity against Brassica napus (oilseed rape) assessed as inhibition of herb growth at 1.5 kg/ha during postemergence treatment protocol. The conditions noted are these: post-emergence, read-out: GI.
Assay [3] deals with Medicago sativa. Description: Herbicidal activity against Medicago sativa (alfalfa) assessed as inhibition of herb growth at 1.5 kg/ha during postemergence treatment protocol. The conditions noted are these: post-emergence, read-out: GI.
The test system of assay [4] is Digitaria sanguinalis. Description: Herbicidal activity against hairy Digitaria sanguinalis (hairy crabgrass) assessed as inhibition of herb growth at 1.5 kg/ha during postemergence treatment protocol. As to conditions: post-emergence, read-out: GI.
For assay [5], the system named is Brassica napus. Description: Herbicidal activity against Brassica napus (oilseed rape) assessed as inhibition of herb growth at 1.5 kg/ha during preemergence treatment protocol. As to conditions: pre-emergence, read-out: GI.
Assay [6] deals with Amaranthus retroflexus. Briefly: Herbicidal activity against Amaranthus retroflexus assessed as inhibition of herb growth at 1.5 kg/ha during preemergence treatment protocol. As to conditions: pre-emergence, read-out: GI.
In assay [7] the test system is Amaranthus retroflexus. Briefly: Herbicidal activity against Amaranthus retroflexus assessed as inhibition of herb growth at 1.5 kg/ha during postemergence treatment protocol. The conditions noted are these: post-emergence, read-out: GI.
Assay [8] relates to Digitaria sanguinalis. Briefly: Herbicidal activity against hairy Digitaria sanguinalis (hairy crabgrass) assessed as inhibition of herb growth at 1.5 kg/ha during preemergence treatment protocol. As to conditions: pre-emergence, read-out: GI.
For assay [9], the system named is Spinacia oleracea. Briefly: Inhibition of photosynthetic electron transport in Spinacia oleracea (spinach)isolated chloroplasts assessed as inhibition of Hill reaction. An outline of the steps:
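Chloroplasts from fresh spinach leaves, homogenised in ice-cold pH 7.8 buffer (0.4 M sucrose, 10 mM NaCl, 50 mM Tris-HCl), spun 3 min 120g then 5 min 1000g at 4 °C. Reaction buffer 350 mM NaCl, 10 mM Tris-HCl pH 7.8 with DCPIP; 2 min light (360 µmol m^-2 s^-1), DCPIP reduction at 620 nm. Compounds 0.01 mg/L–0.3 mg/mL in […]/water, ≥triplicate; IC50 by log-linear regression.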

The mark [10] stands for this setting: Spinacia oleracea, read-out: pIC50 (converted).

As to `CCOCCOC(=O)/C(C#N)=C(\NCc1cnc(OC)nc1)C(C)C`, the inhibition of growth at 1500 g/ha was determined as 57.1% in [1]; 19.4% in assay [2]; 74% in assay [3]; 52.2% in assay [4]; 0% in [5]; 22.2% in assay [6]. The inhibition of growth at 1500 g/ha in assay [7] worked out at 3.4%; in [8] it was 46.2%.
`CCOCCOC(=O)/C(C#N)=C(\NCc1cnc(OCC)nc1)SC`: the inhibition of growth at 1500 g/ha in [1] worked out at 31.1%; in assay [2], 16.1%; in assay [3] it was 40.8%; in [4], 8.7%; in assay [5], 0%; in assay [6] it was 15.9%. Besides, the inhibition of growth at 1500 g/ha is 26.4% in assay [7] and 12.5% in [8]. The IC50 in [9] is 1.45 ppm; in assay [9] (setting [10]), 1.07 µM.
As to `CCOCCOC(=O)/C(C#N)=C(\NCC1CCCO1)SC` (stereo not given), the inhibition of growth at 1500 g/ha in assay [1] was 21.8%; in [2], 47.5%; in [3], 23.4%; in assay [4] it was 0%; in assay [5] it was 0%; in assay [6], 9.5%. Moreover, the inhibition of growth at 1500 g/ha in assay [7] came out at 37.8%; in assay [8], 35.7%. For the same molecule, the values for the IC50 in assay [9] and in [9] (setting [10]) were 27.92 ppm and 20.9 µM, respectively.
For the molecule `CCOCCOC(=O)/C(C#N)=C(\NCC1CCCO1)C(C)C` (stereo not given), the inhibition of growth at 1500 g/ha in assay [1] was found to be 20.3%; in assay [2], 97.2%; in assay [3], 60.5%; in [4], 100%; in assay [5] it was 80%; in assay [6], 3.2%. For the same molecule, the inhibition of growth at 1500 g/ha in assay [7] was found to be 100%; in assay [8], 40%. In addition, the IC50 is 6.874 ppm in assay [9] and 6.92 µM in assay [9] (setting [10]).
Consider `CCOCCOC(=O)/C(C#N)=C(\NCC1CCOC1)C(C)C` (stereo not given), for which the inhibition of growth at 1500 g/ha in assay [1] is 2.3%; in [2] it was 88.2%; in [3] it was 41.3%; in assay [4], 57.6%; in assay [5], 0%; in [6] it was 12.6%. The inhibition of growth at 1500 g/ha amounted to 37.8% in [7] and 0% in assay [8]. The values for the IC50 in assay [9] and in [9] (setting [10]) were 41.4 ppm and 41.7 µM, respectively.
On to `CCOCCOC(=O)/C(C#N)=C(\NCc1ccoc1)C(C)C`, for which the inhibition of growth at 1500 g/ha in [1] was 10.5%; in assay [2], 51.9%; in assay [3], 13.2%; in assay [4], 0%; in [5], 0%; in assay [6], 22.1%. For the same molecule, the values for the inhibition of growth at 1500 g/ha in assay [7] and in [8] were 27.4% and 33.6%, respectively. Also, the IC50 was 6.6 ppm in assay [9] and 6.61 µM in assay [9] (setting [10]).
Turning to `CCOCCOC(=O)/C(C#N)=C(\NCc1cnc(OC(C)C)s1)C(C)C`, the inhibition of growth at 1500 g/ha in assay [1] was determined as 1.7%; in [2], 100%; in assay [3], 43.4%; in assay [4], 60.8%; in [5], 51.4%; in [6], 100%. Also, the inhibition of growth at 1500 g/ha in assay [7] came out at 100%; in assay [8] it was 6.9%. Moreover, the IC50 in [9] was 0.076 ppm; in [9] (setting [10]), 0.0759 µM.
As for `CCOCCOC(=O)/C(C#N)=C(\NCc1cnc(OCC(F)(F)F)s1)SC`, the inhibition of growth at 1500 g/ha was found to be 1.7% in assay [1]; 100% in assay [2]; 60.9% in assay [3]; 47.2% in [4]; 65.4% in assay [5]; 43.2% in assay [6]. For the same molecule, the inhibition of growth at 1500 g/ha in [7] came to 98.7%; in assay [8], 8.9%. For the same molecule, the IC50 was 0.055 ppm in [9] and 0.055 µM in [9] (setting [10]).
In the case of `CCOCCOC(=O)/C(C#N)=C(\NCc1cnc(OCC(F)(F)F)s1)C(C)C`, the inhibition of growth at 1500 g/ha is 0% in assay [1]; 100% in assay [2]; 53.3% in assay [3]; 95.2% in [4]; 71.9% in assay [5]; 51% in assay [6]. In addition, the inhibition of growth at 1500 g/ha in assay [7] was determined as 100%; in assay [8], 34.6%. Also, the results for the IC50 in assay [9] and in assay [9] (setting [10]) were 0.074 ppm and 0.0741 µM, respectively.
Regarding `CCOCCOC(=O)/C(C#N)=C(\NCc1ccc(Cl)nn1)SC`, the inhibition of growth at 1500 g/ha in assay [1] amounted to 0%; in assay [2], 81%; in assay [3] it was 27.8%; in assay [4], 28.8%; in [5] it was 12.5%; in assay [6] it was 43.2%. Besides, the results for the inhibition of growth at 1500 g/ha in [7] and in assay [8] were 21.8% and 0%, respectively. For the same molecule, the IC50 is 3.99 ppm in assay [9] and 3.98 µM in [9] (setting [10]).
Regarding `CCOCCOC(=O)/C(C#N)=C(\NCc1ccc(Cl)nn1)C(C)C`, the inhibition of growth at 1500 g/ha in assay [1] is 4.5%; in assay [2], 100%; in assay [3], 31.4%; in assay [4] it was 48%; in assay [5], 59.5%; in [6], 27%. Moreover, the inhibition of growth at 1500 g/ha was 91.6% in assay [7] and 10.9% in assay [8]. For the same molecule, the IC50 in [9] is 4.3 ppm; in [9] (setting [10]), 4.27 µM.
For `CCOCCOC(=O)/C(C#N)=C(\NCc1ccc(OCC)nn1)SC`, the inhibition of growth at 1500 g/ha in assay [1] stood at 0%; in assay [2], 64.6%; in assay [3] it was 24.2%; in assay [4], 0.8%; in assay [5], 0%; in assay [6], 56.8%. Also, the inhibition of growth at 1500 g/ha in assay [7] was 32.9%; in assay [8], 0%. Besides, the IC50 in assay [9] was 12.29 ppm; in assay [9] (setting [10]), 9.12 µM.
As to `CCOCCOC(=O)/C(C#N)=C(\NCc1ccc(OCC)nn1)C(C)C`, the inhibition of growth at 1500 g/ha amounted to 0% in [1]; 100% in assay [2]; 50.7% in [3]; 57.6% in assay [4]; 44.9% in assay [5]; 54% in assay [6]. Moreover, the figures for the inhibition of growth at 1500 g/ha in assay [7] and in assay [8] were 70.2% and 26.7%, respectively.
For the molecule `CCOCCOC(=O)/C(C#N)=C(\NCc1ccc(N2CCOCC2)nn1)SC`, the inhibition of growth at 1500 g/ha worked out at 10.1% in assay [1]; 18.1% in assay [2]; 32.8% in [3]; 2.4% in [4]; 10.9% in assay [5]; 13.5% in assay [6]. Further, the inhibition of growth at 1500 g/ha in assay [7] came to 24%; in [8], 6.9%.
Take `CCOCCOC(=O)/C(C#N)=C(\NCc1ccc(N2CCOCC2)nn1)C(C)C`: the inhibition of growth at 1500 g/ha in [1] came to 2.6%; in assay [2], 85.4%; in assay [3] it was 15.2%; in assay [4], 13.6%; in assay [5], 49.8%; in assay [6], 5.4%. Also, the results for the inhibition of growth at 1500 g/ha in [7] and in assay [8] were 19.1% and 22.8%, respectively.
`CCOCCOC(=O)/C(C#N)=C(\NCc1cnc(OC)nc1)SC`: the inhibition of growth at 1500 g/ha was 42.8% in assay [1]; 28.8% in assay [2]; 45.1% in assay [3]; 2.2% in [4]; 42.4% in [5]; 58.1% in assay [6]. In addition, the inhibition of growth at 1500 g/ha amounted to 15.5% in [7] and 26% in assay [8]. For the same molecule, the IC50 in [9] was 3.79 ppm; in [9] (setting [10]), 3.8 µM.
Regarding `CCOCCOC(=O)/C(C#N)=C(/CC)NCc1cnc(OC)nc1`, the inhibition of growth at 1500 g/ha in assay [1] was 29.4%; in [2] it was 63.7%; in [3], 26%; in assay [4] it was 2.2%; in [5], 51.5%; in [6], 34.6%. Moreover, the results for the inhibition of growth at 1500 g/ha in assay [7] and in assay [8] were 20.7% and 36%, respectively.
